# Laboratory results reported in ChEMBL document CHEMBL1156162, “Investigating the anti-proliferative activity of styrylazanaphthalenes and azanaphthalenediones” (Bioorg Med Chem, 2010).
# Tests used:
# [1] = Lipophilicity, log K by RT-HPLC method; assay type: physicochemical
# In short: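 RP-HPLC on a C18 column (5 µm, 4.6 × 250 mm) with photodiode array detection, column at 30 °C and samples at 10 °C. Lipophilicity expressed as capacity factor k and calculated log k.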
# [2] = test system: HCT-116; assay: Cytotoxicity against human HCT116 cells after 24 to 96 hrs by MTS assay; assay type: functional, cell-based
# In short: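 HCT116 cells grown as monolayers in DMEM with 12% FBS and antibiotics at 37 °C, 5% CO2. Seeded at 3.5×10³, 7×10³ or 9×10³ cells/well, cultured 18 h, then exposed to 0.58 or 46 µmol/L final for 24, 48 or 96 h at 37 °C. Medium replaced with phenol red-free DMEM, MTS added for 1 h, absorbance read at 490 nm.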
# [3] = test system: NIH3T3 (Mus musculus); assay: Cytotoxicity against mouse NIH/3T3 cells assessed as IC50
# [4] = test system: SK-N-MC; assay: Cytotoxicity against human SK-N-MC cells after 72 hrs by MTT assay; assay type: functional, cell-based
# In short: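 SK-N-MC cells in MEM with 10% FBS, pyruvate, non-essential amino acids, glutamine, antibiotics and fungizone. Seeded 24 h before treatment, then 72 h with varying concentrations. MTT (5 mg/mL stock) added for 2 h at 37 °C, followed by lysis and OD at 570 nm. IC50 derived; triplicate wells, experiments repeated 3–7 times.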
# [5] = test system: HCT-116; assay: Cytotoxicity against human HCT116 cells assessed as decrease in survival fraction of cells at 0.58 uM after 24 hrs by colonogenic assay; assay type: functional
# In short: (§1)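 HCT116 cells (8.5×10⁴ or 2.1×10⁵) were seeded in 35-mm dishes and held 18 h, then exposed to 0.58 or 46 µM in medium for 24 h or 96 h. Cells were trypsinised and re-seeded drug-free, then grown 9 days at 37 °C. Colonies were fixed in ethanol, stained with crystal violet, and those of ≥50 cells counted. Survival fraction was taken relative to untreated cells; means of 3 or 2 experiments.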
# [6] = test system: HCT-116; assay: Cytotoxicity against human HCT116 cells assessed as decrease in survival fraction of cells at 46 uM after 24 hrs by colonogenic assay; assay type: functional; in short: as §1
# [7] = test system: HCT-116; assay: Cytotoxicity against human HCT116 cells assessed as decrease in survival fraction of cells at 46 uM after 96 hrs by colonogenic assay; assay type: functional; in short: as §1
# [8] = test system: HCT-116; assay: Cytotoxicity against human HCT116 cells assessed as decrease in survival fraction of cells at 0.58 uM after 96 hrs by colonogenic assay; assay type: functional; in short: as §1
# [9] = Cytotoxicity against mouse NIH/3T3 cells assessed as viable cells after 72 hrs by MTT assay; assay type: cell-based; settings: NIH3T3, 72 h
# [10] = test system: L1210; assay: Antiproliferative activity against mouse L1210 cells; assay type: functional, cell-based
# [11] = test system: NIH3T3 (Mus musculus); assay: Cytotoxicity against mouse NIH/3T3 cells assessed as IC50; remark: listed apart in the source
SMILES,log K [1],IC50 [2] [µM],IC50 [4] [µM],further results
COc1cccc(/C=C/c2nc(Cl)c3ccccc3n2)c1,1.183,,5.28,IC50 [3]: > 100 µM
CC(=O)C1=CC(=O)c2nc(C)ccc2C1=O,,10.9,,Activity [5]: 1.07; Activity [6]: 0.04; Activity [7]: 0; Activity [8]: 0.21
Cc1nc2ccc([N+](=O)[O-])cc2c(=O)n1C(N)=O,0.958,> 92,> 6.25,
CC(=O)N(O)CCCCCNC(=O)CCC(=O)N(O)CCCCCNC(=O)CCC(=O)N(O)CCCCCN [DEFEROXAMINE],,,9.89,
O=c1[nH]c(/C=C/c2ccc(Br)cc2)nc2ccc([N+](=O)[O-])cc12,1.675,,> 6.25,
CC(=O)NC1=CC(=O)c2cnc(C)nc2C1=O,0.017,17,,Activity [5]: 1.2; Activity [6]: 0; Activity [7]: 0; Activity [8]: 0.26
Oc1cccc2ccc(/C=C/c3ccc(Cl)cc3)nc12,1.539,,0.7,
Cc1nc2ccccc2c(=O)n1C(N)=O,0.553,> 600,> 6.25,
COc1ccc2nc(/C=C/c3ccccc3)[nH]c(=O)c2c1,,,,IC50 [10]: 3.59 µM
COc1ccc(/C=C/c2nc(Cl)c3ccccc3n2)cc1,1.134,,4.34,IC50 [3]: > 100 µM
Clc1nc(/C=C/c2ccccc2)nc2ccccc12,1.109,,4.96,IC50 [9]: 3.04 µM
COc1cccc2c1C(=O)c1c(O)c3c(c(O)c1C2=O)C[C@@](O)(C(=O)CO)C[C@@H]3O[C@H]1C[C@H](N)[C@H](O)[C@H](C)O1 [DOXORUBICIN],,5.95,0.12,

# The next lines start with results.
log K [1],SMILES,IC50 [2] [µM],IC50 [4] [µM],further results
0.551,O=c1[nH]c(/C=C/c2ccc(O)c(O)c2O)nc2ccccc12,> 46,,
1.195,COc1ccc(/C=C/c2nc(Cl)c3ccccc3n2)c(OC)c1,23,1.75,IC50 [3]: 34.1 µM
1.59,O=c1[nH]c(/C=C/c2cccc(Br)c2)nc2ccccc12,,> 6.25,
1.151,COc1ccccc1/C=C/c1nc2ccccc2c(=O)[nH]1,1.58,2.88,IC50 [9]: 1.17 µM
1.198,COc1ccc(/C=C/c2nc3ccccc3c(=O)[nH]2)c(OC)c1,,> 6.25,
1.184,COc1cccc(/C=C/c2nc3ccccc3c(=O)[nH]2)c1,,5.13,
1.115,O=c1[nH]c(/C=C/c2ccccc2)nc2ccccc12,2.53,1.39,IC50 [9]: 2.4 µM
1.035,O=Cc1ccc(/C=C/c2nc3ccccc3c(=O)[nH]2)cc1,,> 6.25,
1.135,COc1ccc(/C=C/c2nc3ccccc3c(=O)[nH]2)cc1,> 46,> 6.25,IC50 [3]: > 100 µM
1.365,COc1ccccc1/C=C/c1nc(Cl)c2ccccc2n1,9.4,0.58,IC50 [3]: > 100 µM; Activity [5]: 0.43; Activity [6]: 0.03; IC50 [11]: > 100 µM; Activity [7]: 0; Activity [8]: 0
1.506,O=c1[nH]c(/C=C/c2cccc(Cl)c2)nc2ccccc12,,> 6.25,
1.593,O=c1[nH]c(/C=C/c2ccc(Br)cc2)nc2ccccc12,,2.85,
1.483,O=c1[nH]c(/C=C/c2ccccc2Br)nc2ccccc12,> 46,> 6.25,
